# TAAR1 agonist = agonists of human TAAR1 | activation, % at 3 µM | CHO RD-HGA16 TAAR1, Fluo-8 calcium fluorescence; vehicle wells 0%, saturating PEA agonist 100% | actives 0.99% (n = 360,000);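 active = activation above the mean activation of all test compounds in the run plus 3 SD, cut at about 38% in these data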
#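 System: CHO RD-HGA16 cells carrying human TAAR1 plus Gα16; Incubation: 17-24 h seeding, 75 min 37 °C dye, 30 min RT; Measured by: Fluo-8 fluorescence, 5 s baseline then 140 s kinetic read; Control set: DMSO and PEA EC100; Replication: single well for each compound.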
# OX1R antag-1 = antagonists of human orexin 1 receptor (OX1R) | OX1R-expressing cells, FRET antagonist read-out | inhibition, % at 6.6 µM | actives 1.8% (n = 330,000); in the data active = inhibition mostly above about 38%, no sharp cut-off; inactive = mostly below about 40%;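 also: 0% = agonist challenge alone and 100% = reference antagonist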
# Target sequence (O43613 whole entry, looked up): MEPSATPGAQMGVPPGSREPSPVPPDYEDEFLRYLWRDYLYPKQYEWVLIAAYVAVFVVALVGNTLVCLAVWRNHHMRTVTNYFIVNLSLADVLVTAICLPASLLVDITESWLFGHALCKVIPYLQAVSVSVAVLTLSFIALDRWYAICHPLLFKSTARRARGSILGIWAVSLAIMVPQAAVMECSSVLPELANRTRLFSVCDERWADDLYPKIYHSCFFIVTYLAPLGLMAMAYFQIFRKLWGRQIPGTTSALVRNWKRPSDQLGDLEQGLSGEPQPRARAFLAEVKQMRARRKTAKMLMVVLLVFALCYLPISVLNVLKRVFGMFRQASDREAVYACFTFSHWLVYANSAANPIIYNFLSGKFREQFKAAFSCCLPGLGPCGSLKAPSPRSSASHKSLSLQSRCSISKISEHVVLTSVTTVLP
# GPR7 antag = blocks human GPR7 receptor signaling; P48145; GPR7-expressing cells, fluorescence antagonist assay; inhibition, % at 4.4 µM; actives 1.1% (n = 290,000); in the data active = inhibition above about 16%, passing the limit was not always enough;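 also: cells stimulated with the agonist NPW; 0% = agonist with vehicle and 100% = vehicle without agonist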
# OX1R antag-2 = human HCRTR1 antagonism. O43613. CHO/OX1R cells, Fluo-8 calcium fluorescence, orexin A. inhibition, % at 5 µM. actives 0.43% (n = 330,000);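 active = inhibition above its plate's threshold, mean inhibition of all tested compounds on the plate plus 3 SD, cut at about 37% in these data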;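 also: 0% = orexin A challenge wells and 100% = SB-334867-A antagonist wells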
# CHO parental Ca = counter-screen for OX1R antagonists: effect in parental CHO cells; parental CHO-K1, ATP-induced calcium, Fluo-8 fluorescence; inhibition, % at 5.6 µM; actives 0.63% (n = 330,000); AID 463079;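 active = inhibition above that plate's mean sample inhibition plus 3 SD, cut at about 26% in these data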;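 also: 0% = ATP-challenged DMSO wells and 100% = DMSO wells without ATP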
#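 Assay system – parental CHO cells · Reagent – ATP stimulus · Detection – intracellular calcium via Fluo-8 no-wash fluorescent dye · Evaluation – percent inhibition of ATP-evoked calcium rise, normalized to controls · Controls – ATP wells versus no-ATP DMSO wells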
# TAAR1 antag = human TAAR1 antagonism | inhibition, % at 3 µM | AID 624466 | actives 1.5% (n = 360,000) | CHO RD-HGA16 TAAR1, Fluo-8 calcium fluorescence, antagonist | Q96RJ0;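 active = inhibition above a per-plate cutoff, the mean inhibition of test compounds on that plate plus 3 SD, cut at about 49% in these data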;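 also: 0% = DMSO plus EC80 beta-PEA response and 100% = DMSO alone without agonist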
#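 Assay system: CHO-derived RD-HGA16 cells stably expressing human TAAR1 plus Gα16. Timing: 140 s kinetic read after compound, 140 s after agonist. Technique: kinetic Fluo-8 calcium fluorescence measurement. Measure: % inhibition of agonist calcium response.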
# Numbers without * were called inactive; nt = no result shown. An excerpt weighted towards active compounds, which were near 4.6% of everything screened.
SMILES,TAAR1 agonist,OX1R antag-1,GPR7 antag,OX1R antag-2,CHO parental Ca,TAAR1 antag
COc1cccc(O)c1CN1CCC(C(=O)Nc2ccc(Oc3cccnc3)cc2)CC1,6.6,20.0,3.5,-10.3,-0.3,6.5
Cc1cccc(C(=O)NC2CCN(S(=O)(=O)c3cccc(F)c3)CC2)c1,-0.9,nt,nt,nt,nt,14.3
O=C1C2CC=C(Cl)CC2C(=O)N1CCCCCCN1C(=O)C2CC=C(Cl)CC2C1=O (stereo unspecified),40.6*,23.7,13.7,0.8,-12.1,21.6
CC(=O)OC[C@@H]1CN(Cc2cccc(C(F)(F)F)c2)C[C@H](n2cnc3c(NCc4ccco4)ncnc32)O1,9.4,nt,nt,nt,nt,56.5*
Cc1cc(NC(=O)CSc2nnc(-c3ccc(O)cc3)o2)no1,-0.5,22.3,-14.0,-1.0,12.6,-9.4
O=C(NC1CCCC1)[C@@H]1CCCN1C(=O)[C@@H](NS(=O)(=O)c1ccc(F)cc1F)C1CCCCC1,5.7,nt,nt,nt,nt,-41.0
CCN(CC)c1ccc(/C=N\NC(=O)c2cccc3cc[nH]c23)cc1,-0.4,51.4*,0.6,-2.3,-15.6,3.6
CC(=O)N(CN1C(=O)c2ccc([N+](=O)[O-])cc2C1=O)c1cccc(C(=O)O)c1,3.6,52.2*,-7.3,1.3,12.7,-12.8
COc1ccc2nc3cccc(OC)c3nc2c1,0.4,41.9*,-3.6,-17.9,-16.9,-9.3
Cc1c(NC(=S)NC(=O)Cc2ccccc2)cccc1C(=O)O,8.8,5.5,-11.0,-6.2,1.6,11.9
CCOC(=O)N/N=C/c1ccccc1F,7.7,7.4,-15.1,-5.4,-8.7,8.5
Cc1cccc2sc(N(CCN(C)C)C(=O)C3CCN(S(=O)(=O)c4cccs4)CC3)nc12,38.7*,0.4,nt,-15.1,-10.0,41.0
CCOC(=O)C1CCCN(C(=O)CCc2nnc(-c3ccc(C(C)=O)s3)o2)C1 (stereo unspecified),25.9,42.2*,-2.9,-13.9,-10.8,5.0
NC(=O)c1ccc(Oc2ccc3c(c2)CCC3)c([N+](=O)[O-])c1,1.8,7.4,-2.8,-19.6,-12.1,-5.5
O=C(Nc1ccc(Cl)cc1)c1cccs1,12.2,23.2,0.6,-10.2,-0.2,-7.8
Cc1cc(C(=O)CN2C(=O)NC(C)(c3cc(F)ccc3F)C2=O)c(C)n1C1CC1 (stereo unspecified),21.4,4.3,nt,-12.1,-16.1,0.9
O=S(=O)(c1ccc(F)cc1)N1CCCc2nc(-c3ccc(Br)cc3)ccc21,-0.9,nt,nt,nt,nt,-14.6
O=C(CC(c1ccccc1)(c1ccccc1)c1ccccc1)N[C@@H](Cc1ccc(O)cc1)C(=O)O,-1.5,50.0*,-19.8,-2.4,-15.9,6.4
COCC(=O)NC1CCN(CC(=O)Nc2ccc(OC)cc2[N+](=O)[O-])CC1,2.3,41.2*,-2.2,-20.6,-1.5,-12.9
CCCCn1nnnc1C(c1cc2ccccc2o1)N(CCC#N)Cc1ccccc1 (stereo unspecified),4.2,nt,nt,nt,nt,12.4
COc1ccccc1OCCSc1nc2ccccc2n1CCC(=O)O,3.2,66.6*,0.1,7.5,-1.0,-8.5
Oc1ccccc1CNc1ccc(Br)cn1,0.1,29.9,68.5*,12.5,0.6,70.8*
CCCCSc1ccc2nc(-c3ccc(C#N)cc3)cn2c1,19.4,22.2,11.5,-34.4,1.0,50.5*
CCc1ccccc1NC(=O)CNC(=O)c1cc(C2CC2)nc2c1cnn2C(C)C,1.8,38.0*,nt,9.5,-17.1,9.6
CC1(Cc2c(Cl)cccc2Cl)C(=O)Nc2cc(-c3ccccc3Cl)ccc21 (stereo unspecified),0.1,nt,nt,nt,nt,-0.5
Cc1ccccc1C(=O)OCC(=O)Nc1cccc(S(=O)(=O)N2CCCCC2)c1,2.7,nt,nt,nt,nt,7.3

# Assay outcomes deposited in PubChem by The Scripps Research Institute Molecular Screening Center.
